Results reported in publication PMC9723933 (The Journal of Biological Chemistry, 2022).
pIC50: −log10 of the molar value. Blank lines part the entries; values can stand above or below the compound they belong to.

Legend:
[1] = system: Pdr5 F683L mutant; assay: Accumulation of R6G prior to glucose-mediated efflux; assay type: cell-based, yeast; settings: 20 μM R6G, Hepes buffer, no glucose, 90 min
[2] = system: F683L mutant strain; settings: original characterization; cited from earlier work
[3] = system: F683L mutant strain; assay: Relative drug resistance; assay type: cell-based, yeast; settings: n = 4
[4] = system: Pdr5 I685A, V1372A double mutant; assay: Whole-cell R6G transport against a concentration gradient; assay type: cell-based, yeast
[5] = target: Pdr5 G1371A strain (Saccharomyces cerevisiae, UniProt P33302, G1371A); assay: Whole-cell R6G transport against a concentration gradient; assay type: cell-based, yeast; settings: median; 90 min, 30 °C, Hepes-glucose buffer
Chain of Pdr5 G1371A strain (P33302 whole entry G1371A): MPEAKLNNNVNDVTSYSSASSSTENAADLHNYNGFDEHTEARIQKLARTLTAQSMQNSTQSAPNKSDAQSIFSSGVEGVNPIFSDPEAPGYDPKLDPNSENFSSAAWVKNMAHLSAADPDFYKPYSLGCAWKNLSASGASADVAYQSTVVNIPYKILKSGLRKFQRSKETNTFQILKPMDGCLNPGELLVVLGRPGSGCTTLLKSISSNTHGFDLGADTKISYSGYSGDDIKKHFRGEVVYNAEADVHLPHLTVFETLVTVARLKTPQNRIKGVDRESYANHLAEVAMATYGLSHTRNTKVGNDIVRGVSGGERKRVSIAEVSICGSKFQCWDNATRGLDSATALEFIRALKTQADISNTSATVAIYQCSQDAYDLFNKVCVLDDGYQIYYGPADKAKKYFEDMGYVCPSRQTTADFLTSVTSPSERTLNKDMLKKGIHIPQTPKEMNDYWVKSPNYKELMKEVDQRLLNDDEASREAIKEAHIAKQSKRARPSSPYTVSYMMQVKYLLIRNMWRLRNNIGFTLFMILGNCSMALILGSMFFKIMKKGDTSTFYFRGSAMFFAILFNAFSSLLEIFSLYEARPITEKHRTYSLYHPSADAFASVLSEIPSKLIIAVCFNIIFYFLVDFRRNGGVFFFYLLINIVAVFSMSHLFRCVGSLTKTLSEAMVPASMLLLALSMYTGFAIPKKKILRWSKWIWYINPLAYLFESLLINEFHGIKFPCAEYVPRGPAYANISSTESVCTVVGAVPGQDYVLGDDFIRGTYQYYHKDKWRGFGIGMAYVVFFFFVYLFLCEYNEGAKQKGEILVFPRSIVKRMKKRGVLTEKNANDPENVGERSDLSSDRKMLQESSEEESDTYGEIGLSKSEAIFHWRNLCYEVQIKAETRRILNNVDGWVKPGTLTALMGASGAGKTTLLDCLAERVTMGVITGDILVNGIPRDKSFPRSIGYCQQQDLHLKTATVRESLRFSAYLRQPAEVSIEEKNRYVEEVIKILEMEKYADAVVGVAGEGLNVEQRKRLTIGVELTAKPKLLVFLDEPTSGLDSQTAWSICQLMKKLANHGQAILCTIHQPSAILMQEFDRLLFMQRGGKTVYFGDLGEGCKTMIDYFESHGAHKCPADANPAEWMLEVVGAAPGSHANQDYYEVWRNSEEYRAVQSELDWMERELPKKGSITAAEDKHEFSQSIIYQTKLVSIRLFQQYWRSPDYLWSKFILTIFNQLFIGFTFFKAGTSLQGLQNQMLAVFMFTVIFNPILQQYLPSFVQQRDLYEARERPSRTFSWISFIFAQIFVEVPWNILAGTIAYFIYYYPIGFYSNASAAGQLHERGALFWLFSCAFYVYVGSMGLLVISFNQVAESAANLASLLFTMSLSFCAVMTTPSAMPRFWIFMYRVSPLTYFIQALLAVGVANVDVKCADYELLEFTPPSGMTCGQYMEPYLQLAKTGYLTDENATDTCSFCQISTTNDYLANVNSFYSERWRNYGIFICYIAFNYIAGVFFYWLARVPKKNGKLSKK
How it was run: (§1)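 Log-phase yeast grown in YPD at 30 °C, R-1 background with integrated PDR5 under its own promoter. 3 × 10^6 cells were incubated in 0.02 M Hepes with 1 mM glucose (pH 7.0) and 20 μM R6G at 30 °C for 90 min, then washed in cold glucose-free Hepes. Median retained fluorescence was read by flow cytometry from 10,000 cells, in arbitrary units; n ≥ 4.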

[6] = target: Pdr5 M1373A mutant (Saccharomyces cerevisiae, UniProt P33302, M1373A); assay: Whole-cell R6G transport against a concentration gradient; assay type: cell-based, yeast; settings: median; 90 min, 30 °C, Hepes-glucose buffer
Chain of Pdr5 M1373A mutant (P33302 whole entry M1373A): as the sequence (P33302 whole entry G1371A) above, with A1371G, M1373A counted along it

[7] = system: M1373T and A684S mutant strains; assay: Relative drug resistance; assay type: cell-based, yeast; settings: n = 4
[8] = system: ΔPdr5 strain; assay: Whole-cell R6G transport against a concentration gradient; assay type: cell-based, yeast; settings: median; 90 min, 30 °C, Hepes-glucose buffer
[9] = target: Pdr5 WT control strain (Saccharomyces cerevisiae, UniProt P33302); assay: Whole-cell R6G transport against a concentration gradient; assay type: cell-based, yeast; settings: median; 90 min, 30 °C, Hepes-glucose buffer
Chain of Pdr5 WT control strain (P33302 whole entry): as the sequence (P33302 whole entry G1371A) above, with A1371G counted along it
How it was run: as §1

[10] = target: Pdr5 F1369A mutant (Saccharomyces cerevisiae, UniProt P33302, F1369A); assay: Whole-cell R6G transport against a concentration gradient; assay type: cell-based, yeast
Chain of Pdr5 F1369A mutant (P33302 whole entry F1369A): as the sequence (P33302 whole entry G1371A) above, with F1369A, A1371G counted along it

[11] = target: Pdr5 V1372A (Saccharomyces cerevisiae, UniProt P33302, V1372A); assay: biochemical; assay type: biochemical, yeast
Chain of Pdr5 V1372A (P33302 whole entry V1372A): as the sequence (P33302 whole entry G1371A) above, with A1371G, V1372A counted along it

[12] = target: Pdr5 V1372A, I685A double mutant (Saccharomyces cerevisiae, UniProt P33302, I685A/V1372A); assay: biochemical; parameters: species or system yeast
Chain of Pdr5 V1372A, I685A double mutant (P33302 whole entry I685A/V1372A): as the sequence (P33302 whole entry G1371A) above, with I685A, A1371G, V1372A counted along it

[13] = target: Pdr5 WT (Saccharomyces cerevisiae, UniProt P33302); assay: Inhibition of Pdr5 ATPase activity in purified PM vesicles; assay type: biochemical, yeast
Chain of Pdr5 WT (P33302 whole entry): as the sequence (P33302 whole entry G1371A) above, with A1371G counted along it

[14] = target: Pdr5 G1371A (Saccharomyces cerevisiae, UniProt P33302, G1371A); assay: as above; assay type: biochemical, yeast; settings: relative to WT
Chain of Pdr5 G1371A (P33302 whole entry G1371A): as the sequence (P33302 whole entry G1371A) above

[15] = target: Pdr5 I685A (Saccharomyces cerevisiae, UniProt P33302, I685A); assay: biochemical; assay type: biochemical, yeast
Chain of Pdr5 I685A (P33302 whole entry I685A): as the sequence (P33302 whole entry G1371A) above, with I685A, A1371G counted along it

[16] = system: I685A mutant strain; assay type: cell-based, yeast; settings: liquid YPD, 30 °C, n = 3
[17] = system: V1372A mutant strain; assay type: cell-based, yeast; settings: liquid YPD, 30 °C, n = 3
[18] = system: M1373A mutant strain; assay: Relative drug resistance in liquid YPD culture; assay type: cell-based, yeast; settings: compared with ΔPdr5 control strain

Retained R6G fluorescence, G1371A strain [5]: 3093 a.u.
Retained R6G fluorescence, M1373A mutant [6]: 4900 a.u.
Retained R6G fluorescence, WT control strain [9]: 272.6 a.u.
Retained fluorescence of F1369A mutant relative to WT control ([10]; against R6G gradient): ~5 ×
Retained R6G fluorescence, F1369A mutant ([10]; median, 90 min, 30 °C, Hepes-glucose buffer): 1288 a.u.
Compound: CC/N=c1\cc2oc3cc(NCC)c(C)cc3c(-c3ccccc3C(=O)OCC)c-2cc1C [R6G, rhodamine 6G]
Fluorescence accumulated by F683L mutant relative to WT control [1]: about 3 ×
Minimum inhibitory concentration of F683L mutant relative to WT value [2]: one-eighth
Rank of F683L mutant sensitivity among the four drugs [3]: most sensitive
Retained R6G in double mutant relative to WT strain [4]: twice
Sensitivity of M1373T and A684S mutants relative to WT [7]: indistinguishable from the WT
Retained R6G fluorescence, ΔPdr5 strain [8]: 5001 a.u.

Compound: c1ccc(-c2ccc(C(c3ccccc3)n3ccnc3)cc2)cc1 (stereo not shown) [bifonazole]
pIC50 [11]: 5.48
IC50 of single mutant V1372A compared with WT ([11]; ATPase inhibition, in words): not significantly different from the WT
pIC50 [12]: 4.89
pIC50 [13]: 5.54
Sensitivity of G1371A ATPase to allosteric inhibition [14]: strikingly hypersensitive
pIC50 [15]: 5.59
IC50 of single mutant I685A compared with WT ([15]; ATPase inhibition, in words): not significantly different from the WT

Compound: C/C=C/C/C=C/CCC(=O)[C@H]1O[C@H]1C(N)=O [cerulenin]
Resistance of I685A mutant relative to WT [16]: hypersensitive
Resistance of V1372A mutant relative to WT [17]: hyper-resistant

Compound: CC(C)(C)C(=O)C(Oc1ccc(Cl)cc1)n1ccnc1 (stereo not shown) [climbazole]
Resistance of I685A mutant relative to WT [16]: hypersensitive
Resistance of M1373A mutant [18]: phenotypically indistinguishable from the ΔPdr5 control strain
Resistance of V1372A mutant relative to WT [17]: hypersensitive

Compound: C[C@@H]1C[C@@H]([C@H](O)CC2CC(=O)NC(=O)C2)C(=O)[C@@H](C)C1 [cycloheximide]
Sensitivity of F683L mutant [2]: hypersensitive
Resistance of I685A mutant relative to WT [16]: mildly hyper-resistant
Sensitivity of M1373T and A684S mutants relative to WT [7]: mildly hypersensitive
Resistance of M1373A mutant [18]: phenotypically indistinguishable from the ΔPdr5 control strain
Resistance of V1372A mutant relative to WT [17]: hypersensitive

Compound: OC(Cn1cncn1)(Cn1cncn1)c1ccc(F)cc1F [fluconazole]
Sensitivity of F683L mutant [2]: hypersensitive
Sensitivity of M1373T and A684S mutants relative to WT [7]: quite hypersensitive

Compound: CC(=O)N1CCN(c2ccc(OCC3COC(Cn4ccnc4)(c4ccc(Cl)cc4Cl)O3)cc2)CC1 (stereo not shown) [ketoconazole]
Rank of F683L mutant sensitivity among the four drugs [3]: least sensitive
Sensitivity of M1373T and A684S mutants relative to WT [7]: quite hypersensitive

Compound: CC/C(=C(\c1ccccc1)c1ccc(OCCN(C)C)cc1)c1ccccc1 [tamoxifen]
Resistance of I685A mutant relative to WT [16]: hypersensitive
Resistance of V1372A mutant relative to WT [17]: hyper-resistant
